In ChEMBL document CHEMBL5046294, “Rational Design, Chemical Syntheses, and Biological Evaluations of Peripherally Selective Mu Opioid Receptor Ligands as Potential Opioid Induced Constipation Treatment” (J Med Chem, 2022):
Active and inactive are the calls of the source.

Legend:
[1] = Selectivity index, ratio of Ki for binding affinity to human delta opioid receptor to Ki for binding affinity to mouse mu opioid receptor
Method in brief: (§1)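 Competition binding. Membranes (30 μg protein) from CHO cells with mouse MOR or KOR, or human DOR. Incubated with radioligand and varying test concentrations in TME buffer, pH 7.4, 1.5 h at 30 °C. Filtration harvest. Nonspecific binding defined with 5 μM naltrexone (MOR), U50,488 (KOR) or SNC80 (DOR). IC₅₀ by nonlinear regression, converted to Ki by Cheng-Prusoff. Selectivity ratios taken from these Ki values. At least three independent experiments.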

Mus musculus [2] = assay: Antinociceptive activity against Swiss Webster mouse assessed as tail withdrawal latency from warm water by measuring maximum possible effect at 10 mg/kg, sc incubated for 5 mins followed by morphine addition measured after 20 mins by warm water tail immersion assay; assay type: functional; conditions: time 25 min
Method in brief: (§2)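 Male Swiss Webster mice, 5–8 weeks, 25–35 g, 6 per group. Tail immersed (distal third) in water at 56 ± 0.1 °C. Mice included only with baseline latency 2–4 s. Compound 10 mg/kg s.c.; in the challenge arm it was given 5 min before morphine 10 mg/kg s.c. Latency read 20 min after injection, 10-s cutoff. %MPE = (test − control)/(10 − control) × 100. Dunnett-corrected one-way ANOVA.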

[3] = molecular target: T1, Delta-type opioid receptor (Homo sapiens, UniProt P41143); assay: Binding affinity to human delta opioid receptor in presence of SNC80 incubated for 1.5 hrs by competitive radioligand binding assay; method in brief: as §1
Mus musculus [4] = assay: Antinociceptive activity against sc dosed Swiss Webster mouse model assessed as effect on morphine induced antinociception by measuring tail withdrawal latency from warm water incubated for 5 mins followed by morphine addition measured after 20 mins by warm water tail immersion assay; assay type: functional; conditions: for Activity: time 25.0 min; method in brief: as §2
Mu-type opioid receptor [5] = molecular target: T2, Mu-type opioid receptor (Mus musculus, UniProt P42866); assay: Antagonist activity at mouse mu opioid receptor expressed in CHO cell membrane assessed as reduction in DAMGO-induced […]-GTPgammaS binding incubated for 1.5 hrs by liquid scintillation counting method; assay type: functional, cell membranes
Mu-type opioid receptor [6] = molecular target: T2, Mu-type opioid receptor; assay: Binding affinity to mouse mu opioid receptor expressed in CHO cells in presence of naltrexone incubated for 1.5 hrs by competitive radioligand binding assay; assay type: cell-based; method in brief: as §1
Mus musculus [7] = assay: Antinociceptive activity against Swiss Webster mouse assessed as tail withdrawal latency from warm water by measuring maximum possible effect at 10 mg/kg, sc measured after 20 mins by warm water tail immersion assay; assay type: functional; method in brief: as §2
[8] = molecular target: Mu-type opioid receptor (Mus musculus) (UniProt P42866); assay: Antagonist activity at mouse mu opioid receptor expressed in CHO cell membrane assessed as reduction in DAMGO-induced […]-GTPgammaS binding by measuring maximal efficacy incubated for 1.5 hrs by liquid scintillation counting method relative to control; assay type: functional, cell membranes
Method in brief: (§3)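 [³⁵S]GTPγS binding. Membranes (10 μg protein) from CHO cells expressing MOR, KOR or DOR. Buffer TME (50 mM Tris, 3 mM MgCl₂, 0.2 mM EGTA, pH 7.4) with 100 mM NaCl, 20 μM GDP and 0.1 nM [³⁵S]GTPγS. Test compound at varying concentrations. Incubation 1.5 h at 30 °C. Nonspecific binding with 20 μM unlabeled GTPγS. Reference full agonist at 3 μM: DAMGO (MOR), U50488H (KOR), SNC80 (DOR). Filtration, then scintillation counting. Duplicates, at least three repeats.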

[9] = molecular target: T3, Kappa-type opioid receptor (Mus musculus, UniProt P33534); assay: Binding affinity to mouse kappa opioid receptor expressed in CHO cells in presence of U50488 incubated for 1.5 hrs by competitive radioligand binding assay; assay type: cell-based; method in brief: as §1
Mus musculus [10] = organism: Mus musculus; assay: Selectivity index, ratio of Ki for binding affinity to mouse kappa opioid receptor to Ki for binding affinity to mouse mu opioid receptor; method in brief: as §1
Mus musculus [11] = assay: Gastroprokinetic activity in Swiss Webster mouse assessed as stimulation of gastrointestinal motility by measuring time required to defecation of red fecal pellet at 10 mg/kg, po incubated for 5 mins followed by morphine addition at 10 mg/kg and measured after 20 mins by carmine red dye assay; assay type: functional; conditions: time 25 min
Method in brief: (§4)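 Male Swiss Webster mice, 5–6 per group, housed singly. Compound or vehicle given s.c. or by oral gavage 5 min before morphine (10 or 5 mg/kg) or vehicle. 20 min after morphine, 0.2 mL of 6% carmine red in 0.5% CMC given orally (time 0). Time to first red pellet recorded, 6-h cutoff. Dunnett-corrected one-way ANOVA.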

Mus musculus [12] = assay: Gastroprokinetic activity in Swiss Webster mouse assessed as stimulation of gastrointestinal motility by measuring time required to defecation of red fecal pellet at 10 mg/kg, po incubated for 5 mins followed by morphine addition at 5 mg/kg and measured after 20 mins by carmine red dye assay; assay type: functional; conditions: time 25 min; method in brief: as §4
Mus musculus [13] = assay: Reversal of morphine induced constipation in Swiss Webster mouse at 10 mg/kg, po for 5 mins followed by morphine addition measured after 20 mins by carmine red dye assay relative to control; assay type: functional; conditions: time 25 min; method in brief: as §4
[14] = molecular target: T3, Kappa-type opioid receptor; assay: Antagonist activity at kappa opioid receptor (unknown origin) expressed in CHO cell membrane assessed as reduction in U50,488H-induced […]-GTPgammaS binding incubated for 1.5 hrs by liquid scintillation counting method; assay type: functional, cell membranes
Mus musculus [15] = assay: Gastroprokinetic activity in Swiss Webster mouse assessed as stimulation of gastrointestinal motility by measuring time required to defecation of red fecal pellet at 10 mg/kg, sc incubated for 5 mins followed by morphine addition at 10 mg/kg and measured after 20 mins by carmine red dye assay; assay type: functional; conditions: time 25 min; method in brief: as §4
[16] = molecular target: T4, Kappa-type opioid receptor (Homo sapiens, UniProt P41145); assay: Antagonist activity at kappa opioid receptor (unknown origin) expressed in CHO cell membrane assessed as reduction in U50,488H -induced […]-GTPgammaS binding by measuring maximal efficacy incubated for 1.5 hrs by liquid scintillation counting method relative to control; assay type: functional, cell membranes; method in brief: as §3
[17] = molecular target: T1, Delta-type opioid receptor; assay: Antagonist activity at human delta opioid receptor expressed in CHO cell membrane assessed as reduction in SNC80-induced […]-GTPgammaS binding by measuring maximal efficacy incubated for 1.5 hrs by liquid scintillation counting method relative to control; assay type: functional, cell membranes; method in brief: as §3
Mus musculus [18] = assay: Reversal of morphine induced constipation in Swiss Webster mouse at 10 mg/kg, po for 5 mins followed by morphine addition at 5 mg/kg and measured after 20 mins by carmine red dye assay; assay type: functional; method in brief: as §4
[19] = molecular target: T1, Delta-type opioid receptor; assay: Antagonist activity at human delta opioid receptor expressed in CHO cell membrane assessed as reduction in SNC80-induced […]-GTPgammaS binding incubated for 1.5 hrs by liquid scintillation counting method; assay type: functional, cell membranes
[20] = molecular target: T4, Kappa-type opioid receptor; assay: Displacement of [3H]-U69593 from human recombinant kappa opioid receptor by radioligand binding assay
Mu-type opioid receptor [21] = molecular target: Mu-type opioid receptor (Homo sapiens, UniProt P35372); assay: Antagonist activity at human recombinant mu opioid receptor assessed as reduction in DAMGO-induced […]-GTPgammaS binding; assay type: functional
[22] = molecular target: T4, Kappa-type opioid receptor; assay: Antagonist activity at human recombinant kappa opioid receptor assessed as reduction in U50,488H-induced […]-GTPgammaS binding; assay type: functional
Mus musculus [23] = assay: Gastroprokinetic activity in Swiss Webster mouse assessed as stimulation of gastrointestinal motility by measuring time required to defecation of red fecal pellet at 10 mg/kg, sc incubated for 20 mins by carmine red dye assay; assay type: functional
Method in brief: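 Male Swiss Webster mice (5–8 weeks, 25–35 g), singly caged, 5–6 per group. Compound or vehicle was given s.c. 5 min before morphine 10 mg/kg (or vehicle). 20 min after morphine, mice received 0.2 mL of 6% carmine red dye in 0.5% carboxymethyl cellulose orally, set as time 0. Latency to the first red fecal pellet was measured, with a 6 h cut-off. One-way ANOVA followed by Dunnett test.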

Mus musculus [24] = assay: Gastroprokinetic activity in Swiss Webster mouse assessed as stimulation of gastrointestinal motility by measuring time required to defecation of red fecal pellet at 5 mg/kg, po incubated for 20 mins by carmine red dye assay; assay type: functional; method in brief: as §4
Mus musculus [25] = assay: Gastroprokinetic activity in Swiss Webster mouse assessed as stimulation of gastrointestinal motility by measuring time required to defecation of red fecal pellet at 10 mg/kg, po incubated for 20 mins by carmine red dye assay; assay type: functional
Method in brief: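 Male Swiss Webster mice (5–8 weeks, 25–35 g), singly caged, 5–6 per group. Compound or vehicle was given by oral gavage 5 min before s.c. morphine (10 or 5 mg/kg) or vehicle. Oral vehicle was also given to naïve and morphine groups. 20 min after morphine, mice received 0.2 mL of 6% carmine red in 0.5% CMC p.o. (time 0). Time to the first red pellet was recorded, with a 6 h cut-off. One-way ANOVA with Dunnett test.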

Work on O=C(N[C@@H]1CC[C@@]2(O)[C@H]3Cc4ccc(O)c5c4[C@@]2(CCN3CC2CC2)[C@H]1O5)c1ncc[nH]1 yielded a Ratio Ki [1] of 335, an MPE (Mus musculus [2]) of 32.7% and a Ki [3] of 146 nM. The Activity (Mus musculus [4]) was “inactive”, the EC50 (Mu-type opioid receptor [5]) was 1.74 nM and the Ki (Mu-type opioid receptor [6]) was 0.44 nM. The Activity (Mus musculus [7]) was “inactive”, the Emax [8] was 7.5% and the Ki [9] was 4.8 nM. For the same compound, the Ratio Ki (Mus musculus [10]) was 11.
In the case of O=C(N[C@@H]1CC[C@@]2(O)[C@H]3Cc4ccc(O)c5c4[C@@]2(CCN3CC2CC2)[C@H]1O5)c1cnc[nH]1, the Time (Mus musculus [11]) is reported as 71 min, the Time (Mus musculus [12]) is reported as 27 min and the Activity (Mus musculus [13]) is reported as 38%. For the same compound, the Ki [3] was 209 nM, the Activity (Mus musculus [4]) was “inactive” and the EC50 [14] was 11.7 nM. It also gave an EC50 (Mu-type opioid receptor [5]) of 1.15 nM, a Ki (Mu-type opioid receptor [6]) of 0.58 nM and a Time (Mus musculus [15]) of 137 min. The Emax [16] was 9.03%, the Activity (Mus musculus [7]) was “inactive” and the Emax [17] was 22.1%. The Ki [9] was 18.8 nM and the Activity (Mus musculus [18]; time 25 min) was 75%.
For O=C(N[C@@H]1CC[C@@]2(O)[C@H]3Cc4ccc(O)c5c4[C@@]2(CCN3CC2CC2)[C@H]1O5)c1ccncc1, the Time (Mus musculus [12]) was 151 min and the Activity (Mus musculus [18]; time 25.0 min) was “inactive”.
With O=C(Cc1cc[nH]n1)N[C@H]1CC[C@@]2(O)[C@H]3Cc4ccc(O)c5c4[C@@]2(CCN3CC2CC2)[C@H]1O5 the Time (Mus musculus [11]) was 57 min, the EC50 [19] was 20.5 nM and the Ki [3] was 195 nM. The Activity (Mus musculus [4]) was “inactive”, the EC50 [14] was 99 nM and the EC50 (Mu-type opioid receptor [5]) was 6.17 nM. It also gave a Ki (Mu-type opioid receptor [6]) of 1.05 nM, a Time (Mus musculus [15]) of 154 min and an Emax ([16]; filed as antagonist) of 49.9%. The Activity (Mus musculus [7]) was “inactive”, the Emax ([17]; filed as antagonist) was 69.3% and the Ki [9] was 154 nM.
With C[N@+]1(CC2CC2)CC[C@]23c4c5ccc(O)c4O[C@H]2C(=O)CC[C@@]3(O)[C@H]1C5 [METHYLNALTREXONE] the Time (Mus musculus [12]) was 111 min, the Ki [20] was 32.1 nM and the EC50 (Mu-type opioid receptor [21]) was > 10000 nM. For the same compound, the EC50 [22] was > 10000 nM and the Activity (Mus musculus [18]; time 25.0 min) was “inactive”.
With CN1CC[C@]23c4c5ccc(O)c4O[C@H]2[C@@H](O)C=C[C@H]3[C@H]1C5 [MORPHINE] the Time (Mus musculus [23]) was 124 min, the Time (Mus musculus [24]) was 105 min and the Time (Mus musculus [25]) was 115 min.
Compound O=C(N[C@H]1CC[C@@]2(O)[C@H]3Cc4ccc(O)c5c4[C@@]2(CCN3CC2CC2)[C@H]1O5)c1ncc[nH]1 has a Ratio Ki [1] of 152, an MPE (Mus musculus [2]) of 9.2% and a Ki [3] of 70.9 nM. The AD50 (Mus musculus [4]; time 25 min) was 5.3 mg/kg, the EC50 (Mu-type opioid receptor [5]) was 2.01 nM and the Ki (Mu-type opioid receptor [6]) was 0.47 nM. The Activity (Mus musculus [7]) was “inactive”, the Emax [8] was 7.85% and the Ki [9] was 1.77 nM. The Ratio Ki (Mus musculus [10]) was 4.
